# Compound activity (PubChem BioAssay)
# M5 ag: CHRM5 agonism in calcium assay. activation, % at 3 µM. P08912. CHO-K1 hM5 cells, Fluo-8 calcium fluorescence; 0% DMSO wells, 100% maximal acetylcholine response. actives 0.19% (n = 360,000);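 active means activation above the run's mean over test compounds plus 3 SD, cut at about 23% in these data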;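 further: signal is peak over basal fluorescence ratio across the kinetic read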
# CHO-K1 Ca antag: M1 antagonist counterscreen hit in parental CHO-K1 cells; AID 602250; ATP-induced calcium, Fluo-8 fluorescence; actives 0.6% (n = 360,000); inhibition, % at 3 µM;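 active means inhibition above a per-plate cutoff, the plate's mean sample inhibition plus 3 SD, cut at about 24% in these data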;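 further: 0% = DMSO plus EC80 ATP and 100% = DMSO alone without ATP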
# M5 PAM: positive allosteric modulators of human muscarinic M5 receptor | CHO-K1 hM5, Fluo-8 calcium, ACh EC20 PAM; 0% = ACh EC20, 100% = ACh EC100 | activation, % at 3 µM | actives 0.3% (n = 360,000) | AID 624038;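 active means activation above the run cutoff, the mean activation of all test compounds plus 3 SD, cut at about 18% in these data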
#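 Probe or stimulus: acetylcholine, EC20 level; Assay system: human M5 receptor in CHO-K1 cells; Schedule: compound preincubation 140 s before EC20 acetylcholine addition; Technique: intracellular calcium via Fluo-8 fluorescence; Dosing: single-point, 3 µM nominal; Read-out basis: percent activation from peak-over-basal fluorescence ratio, scaled EC20-to-EC100 acetylcholine; Repeats: one well per compound, no replicates.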
# CHO-K1 Ca ag: counter-screen for M1 agonists: effect in parental CHO-K1 cells; Fluo-8 calcium fluorescence; scaled to maximal ATP response, vehicle zero; activation, % at 3 µM; actives 0.48% (n = 360,000); in the data active means activation above about 15%;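 further: untransfected CHO-K1 host cells lacking M1 receptor as counterscreen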
# CHRM5 antagonist: CHRM5 antagonism in calcium assay; P08912; CHO-hM5 cells, Fluo-8 calcium fluorescence, ACh EC80; inhibition, % at 3 µM; actives 0.59% (n = 360,000); AID 624040;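 active means inhibition above a per-plate cutoff, the mean of that plate's test compounds plus 3 SD, cut at about 27% in these data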;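 further: 0% = acetylcholine EC80 with DMSO and 100% = DMSO without agonist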
# CHO-K1 Ca PAM: M1 PAM counterscreen hit in parental CHO-K1 cells. ATP EC20, Fluo-8 calcium fluorescence; 0% at ATP EC20, 100% at ATP max. activation, % at 3 µM. actives 0.02% (n = 360,000). AID 602247;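 active means activation above the run cutoff, the mean activation of all test compounds plus 3 SD, cut at about 40% in these data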;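 further: peak over basal fluorescence ratio in a 140 s read after ATP addition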
# Active calls of the source: *. Compounds with a hit are over-represented: about 1.7% of the library has one in this group of screens.
SMILES,M5 ag,CHO-K1 Ca antag,M5 PAM,CHO-K1 Ca ag,CHRM5 antagonist,CHO-K1 Ca PAM
O=c1[nH]c2ccccc2n1C1CCN(C(c2ccccc2)c2nnnn2-c2ccc3c(c2)OCCO3)CC1 (configuration not stated),1.5,-16.8,-15.3,6.2,15.1,9.4
CCOc1ccc(C(=O)OC2CC3CCC(C2)N3C)cc1 (configuration not stated),-10.6,-1.9,-21.3,1.0,12.1,16.3
COC(=O)[C@@H]1[C@@H](C(=O)OC)C2(c3ccccc3-c3ccccc32)N(c2ccc(Cl)cc2)N1C#N,-4.7,26.4*,-3.1,0.1,10.6,4.8
CN1C2CCC1CC(OC(=O)c1ccc(Cl)cc1)C2 (configuration not stated),-11.7,0.3,-14.8,6.7,31.8*,17.6
COC(=O)C[C@]1(C(=O)OC)CN(C#N)N(c2ccc(Cl)cc2)C12c1ccccc1-c1ccccc12,-3.4,-8.7,9.9,0.5,0.5,16.8
c1ccc2c(c1)[nH]c1cnccc12,1.1,25.4*,-8.8,0.6,2.4,-13.0
Cc1c2ccncc2c(C)c2c1[nH]c1ccccc12,2.3,13.6,3.4,5.1,-0.1,10.2
O=c1[nH]c2ccccc2n1C1CCN(C(c2ccccc2OC(F)(F)F)c2nnnn2-c2ccc3c(c2)OCCO3)CC1 (configuration not stated),5.2,-18.1,-14.8,19.6*,11.3,33.0
CC(=O)N(C)CC#CCN1CCC(O)CC1,2.0,-2.6,7.0,0.5,10.8,-0.3
O=c1[nH]c2ccccc2n1C1CCN(C(c2cccs2)c2nnnn2-c2ccc3c(c2)OCCO3)CC1 (configuration not stated),-1.4,-27.6,-22.1,6.8,11.9,41.9*
Cc1ccc(Cn2cc(C=O)c3ccccc32)cc1,-4.5,-8.5,-8.8,7.2,6.8,4.7
